Measurements as given in article PMC3838623 (Journal of Pharmaceutical Sciences, 2013).
Like-named read-outs stand apart in the source and are kept apart here.

What was measured:
plasma proteins [1] = conditions: liraglutide concentration 10^2 pM, cited from earlier work
[2] = tested on: plasma proteins (human plasma); experiment: Reiterated stepwise equilibrium dialysis, plasma protein binding; type: in vitro ADME; conditions: two-sided ANOVA
Outline: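 Human plasma spiked with test compound (final 10^6, 10^4 or 10^2 pM) was placed in a 1.0 mL dialysis sac inside a buffer chamber pre-coated with compound-containing buffer. Compound was present in both chambers at inner–outer ratios of 100:1 or 50:1. Dialysis ran 4–5 h at 37 ± 2°C with slow rotation, in triplicate, with radioactivity counting. % bound relative to pre-incubation; mean (SD) analysed by two-sided ANOVA for gender and concentration.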

[3] = cited from earlier work
plasma proteins [4] = conditions: cited from earlier work

estimated difference in protein binding, 10^2 pM compared with 10^4 pM ([2]; p = 0.581) | estimated difference in protein-bound liraglutide, females vs. males ([2]; p = 0.593) | Substance | mean (SD) unbound percentage (plasma proteins [1]; healthy subjects) | mean (SD) unbound percentage (plasma proteins [1]; subjects with mild hepatic impairment) | plasma half-life [3] | liraglutide pharmacokinetics in renal impairment ([3]; subjects with mild-to-severe renal impairment versus healthy subjects) | plasma protein binding (plasma proteins [4])
0.05% | −0.18% | liraglutide | 0.53% (0.46) | 0.59% (0.61) | approximately 13 h | not altered | 
 |  | exenatide: GLP-1 receptor agonist with shorter duration of action, twice-daily administration |  |  |  |  | does not demonstrate significant levels of plasma protein binding
